Most compounds without a hit are left out; they make up all but 1.5% or so of the library.
Plk1 PBD FP: blocks phosphopeptide binding to human Plk1 polo box domain; hit rate 0.13% among 97,000; Plk1 PBD phosphopeptide binding, fluorescence polarization; P53350; inhibition, %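 (tested at about 20 µM)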; AID 693; in the data active means inhibition above about 34%, passing the limit was not always enough
AP ELISA ortho: orthogonal test for alternative complement pathway inhibitors. Human serum alternative complement pathway, LPS-coated ELISA, C3 deposition; tested in compound mixtures. inhibition, % at 5 µM. hit rate 0.08% among 62,000;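 active means inhibition above 30% in each of the two pooled mixtures holding the compound, so the lower value exceeds 30%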;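 further: 0% = serum in Mg-EGTA without compound and 100% = EDTA serum blank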
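Assay system: Human serum alternative complement pathway, C3 deposition on LPS-coated wells | Incubation: 1 h serum-compound exposure at 37 °C | Doses: 5 µM per compound in ten-compound mixtures | Read-out: Percent inhibition | Technique: ELISA with HRP anti-human C3 antibody, TMB substrate, absorbance 450 nm | Replication: Two pool placements per compound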
PLK1 inh: inhibitors of human PLK1 kinase | P53350 | recombinant PLK1 kinase, TR-FRET peptide phosphorylation | inhibition, % at 10 µM | hit rate 0.53% among 97,000;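 active means inhibition of 50% or more in the single-concentration screen; inactive means inhibition below 50%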;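 further: 0% = DMSO max control and 100% = H-89 dihydrochloride min control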
HePTP inh: blocks human HePTP tyrosine phosphatase | inhibition, % at 20 µM | P35236 | recombinant HePTP phosphatase activity, OD absorbance | AID 521 | hit rate 0.64% among 110,000; in the data active means inhibition above about 50%;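 further: plate controls were vehicle for no effect and reference inhibitor for full effect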
HEK293 NFkB inh: lowers PMA/ionomycin-induced NF-kB signal in HEK293 cells; HEK-293 NF-kB luciferase reporter, luminescence; inhibition, % at 3 µM; hit rate 0.21% among 62,000; AID 465;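 active means inhibition above the mean of all tested compounds plus 3 SD, cut at about 40% in these data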;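 further: 0% = stimulated DMSO wells and 100% = 10 µM reference inhibitor 5653914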
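System: NF-kB luciferase reporter HEK-293 cells | Replication: Single test | Control set: DMSO vs reference inhibitor | Evaluation: % inhibition | Schedule: 1 h pretreatment, 16 h stimulation, 37 °C | Probe or stimulus: PMA with ionomycin | Compound dosing: One dose, 3 µM | Detection: Luciferase luminescence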
Pyk2 oligo antag: antagonists of human Pyk2 oligomerization; Q14289; z-score (the deposit names both 25 µM and 10 µM); hit rate 0.83% among 99,000; AID 1347419; Q293 cells, Pyk2 FERM NanoBiT luminescence; stronger effect = lower value;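 active means Z-score of -3 or lower, scaled per plate to the spread of control and sample wells; inactive means z-score above -3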;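 further: negative z-score means lost luminescence so less FERM oligomerization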
Target sequence (Q14289 whole entry, looked up): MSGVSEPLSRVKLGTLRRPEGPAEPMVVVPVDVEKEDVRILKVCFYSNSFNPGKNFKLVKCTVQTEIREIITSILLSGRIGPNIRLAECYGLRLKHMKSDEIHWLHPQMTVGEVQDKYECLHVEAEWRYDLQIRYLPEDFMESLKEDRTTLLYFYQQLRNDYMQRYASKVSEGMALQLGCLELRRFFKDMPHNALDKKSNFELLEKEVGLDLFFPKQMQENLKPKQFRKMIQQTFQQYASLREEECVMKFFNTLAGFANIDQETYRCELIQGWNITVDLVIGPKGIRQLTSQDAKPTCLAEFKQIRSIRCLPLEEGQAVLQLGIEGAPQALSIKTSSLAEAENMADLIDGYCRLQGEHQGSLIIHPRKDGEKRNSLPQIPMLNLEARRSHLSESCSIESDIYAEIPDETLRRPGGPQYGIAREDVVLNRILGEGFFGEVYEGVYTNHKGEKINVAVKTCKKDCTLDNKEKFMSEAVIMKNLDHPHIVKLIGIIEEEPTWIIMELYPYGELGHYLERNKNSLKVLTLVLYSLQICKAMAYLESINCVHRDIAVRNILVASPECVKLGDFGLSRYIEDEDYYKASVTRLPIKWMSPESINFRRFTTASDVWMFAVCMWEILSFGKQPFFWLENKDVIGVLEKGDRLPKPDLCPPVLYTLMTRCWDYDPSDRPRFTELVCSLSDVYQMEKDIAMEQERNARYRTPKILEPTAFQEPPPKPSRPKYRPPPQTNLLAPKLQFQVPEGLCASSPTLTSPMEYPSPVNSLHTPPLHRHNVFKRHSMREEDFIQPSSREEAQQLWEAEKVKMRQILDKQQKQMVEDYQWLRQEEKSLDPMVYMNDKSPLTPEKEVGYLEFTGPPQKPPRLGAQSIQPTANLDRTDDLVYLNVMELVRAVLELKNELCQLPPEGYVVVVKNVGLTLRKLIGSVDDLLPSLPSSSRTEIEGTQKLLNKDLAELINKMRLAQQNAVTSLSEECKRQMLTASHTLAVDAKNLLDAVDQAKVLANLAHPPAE
PLK1 confirm: confirmation of human PLK1 kinase inhibitors; hit rate 20% among 210; shares compounds with PLK1 inh; recombinant PLK1 kinase, TR-FRET peptide phosphorylation; inhibition, % at 10 µM;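 active means inhibition at or above 50% in each of two repeat confirmation tests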;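 further: 0% = DMSO max control and 100% = H-89 kinase-blocked min control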
Plk1 interf: counter-screen for Plk1 inhibitors: compound assay interference. AID 756. inhibition (interference), % at 10 µM. 210 tested, under 10 active. Plk1 TR-FRET assay interference, compound added post-reaction. shares compounds with PLK1 inh;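 active means both duplicate runs show 50% or greater inhibition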;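 further: 0% = DMSO max control and 100% = H-89 min control inhibited reaction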
* marks the source's active call; other numbers are inactive results; / = not tested or not shown.

SMILES	Plk1 PBD FP	AP ELISA ortho	PLK1 inh	HePTP inh	HEK293 NFkB inh	Pyk2 oligo antag	PLK1 confirm	Plk1 interf
COc1ccccc1CN(Cc1nc2ccccc2c(=O)[nH]1)C(=O)Nc1cccc(C)c1	1.5	/	5.9	/	/	-0.63	/	/
COc1cc(/C=C(/C#N)C(=O)Nc2cccc(Br)c2)cc([N+](=O)[O-])c1O	/	/	/	103.6*	/	/	/	/
Oc1ccccc1C=Nc1ccccc1N=Cc1c(O)ccc2ccccc12	/	/	/	-0.6	/	/	/	/
CN(C1CCCCC1)S(=O)(=O)c1ccc2c(c1)c(=O)c(C(=O)NCCCN1CCCC1)cn2C	-20.7	8.5	59.2*	-3.0	3.7	/	/	/
CC1=C(C(=O)Nc2ccc(C)cc2)C(c2cccc(Br)c2)NC(=S)N1 (centres undefined)	/	/	/	-5.9	/	/	/	/
Brc1ccc(Oc2nnnn2-c2ccccc2)cc1	4.9	10.1	74.5*	1.8	14.4	/	-8.6	-45.4
COc1ccc(-c2cn(/N=C/c3ccc(Cl)cc3Cl)c(N)n2)cc1	-20.1	/	61.2*	1.6	/	-0.05	/	/
C#CCn1cc(/C=C(/C#N)C(=O)Nc2ccc(OC)cc2)c2ccccc21	/	/	/	2.9	/	/	/	/
O=C1OC(/C=C/c2ccccc2)=NC/1=C/c1ccc(-c2ccc3c(c2)C(=O)NC3=O)o1	/	/	/	71.3*	/	/	/	/
CC(C)C12CN3CC(C(C)C)(CN(C1)C3c1cccc([N+](=O)[O-])c1)C2=O (centres undefined)	/	/	/	30.2	/	/	/	/
COc1ccc(NC(=O)c2cn(-c3ccccc3)nc2-c2cc3ccccc3o2)cc1	-0.3	/	-1.5	/	/	-4.5*	/	/
COCCn1nnnc1C(c1ccccc1)N1CCN(c2ccccc2)CC1 (centres undefined)	-1.0	/	-1.3	/	/	-2.31	/	/
O=C(c1sc2ccccc2c1Cl)N1CCC(Cc2ccccc2)CC1	/	/	/	8.0	/	/	/	/
CCCCOc1ccc(C(=S)N2CCOCC2)cc1	/	/	/	6.2	/	/	/	/
CC1Cc2nc(SCC(=O)Nc3nccs3)n(C)c(=O)c2S1 (centres undefined)	6.8	-4.0	73.0*	16.6	5.7	/	63.9*	-49.7
CCOc1cc(N2CCOCC2)c(OCC)cc1NC1=NCCCCC1	14.8	18.6	-5.3	4.0	9.9	0.35	/	/
Cc1ccccc1C(=O)NNC(=O)c1ccc2ccccc2c1	/	/	/	-4.9	/	/	/	/
Cc1c(-c2ccccc2)[n+](=O)c2c(n1[O-])CCCCC2	/	/	/	-5.2	/	/	/	/
CC(=O)c1cccc(NC(=O)c2cnn3ccccc23)c1	-17.9	2.8	79.6*	-7.7	-11.1	/	-1.9	-58.3
CC(=O)Nc1ccc(S(=O)(=O)N2CCN(c3nc(NC4CCCC4)c4ccccc4n3)CC2)cc1	-24.7	3.8	-10.6	5.3	17.6	-3.01*	/	/
COc1ccc(S(=O)(=O)N(Cc2ccccc2)Cc2nc3ccccc3c(=O)[nH]2)cc1	20.1	6.8	-10.4	6.6	3.7	-2.55	/	/
CC(=O)Oc1ccc2ccccc2c1C(NC(=O)Cc1ccccc1)c1ccc([N+](=O)[O-])cc1 (centres undefined)	/	/	/	-1.8	/	/	/	/
Cc1cc(C)cc(OCC(O)CN2C(=O)NC(C)(C)C2=O)c1 (centres undefined)	13.1	16.5	71.6*	4.2	3.3	/	-9.5	-59.1
CCCNC(=O)CS(=O)Cc1nc(-c2cccc(OC)c2)oc1C (centres undefined)	-9.5	5.8	-6.0	6.0	4.8	/	/	/
CCOC(=O)c1c(NC(=O)c2ccc(N3C(=O)CCC3=O)cc2)sc(C)c1C	/	/	/	0.4	/	/	/	/
SMILES	Plk1 PBD FP	AP ELISA ortho	PLK1 inh	HePTP inh	HEK293 NFkB inh	Pyk2 oligo antag	PLK1 confirm	Plk1 interf
Cc1ccc(/C=C2\SC(N3CCCCCC3)=NC2=O)cc1	/	/	/	3.8	/	/	/	/
O=C(COc1ccccc1)Nc1nnc(-c2ccc(Cl)s2)o1	-1.3	10.3	72.3*	3.5	0.8	/	-7.4	-53.7
Cc1ccc(N2CC(c3nc4ccccc4n3C)CC2=O)cc1C (centres undefined)	-5.3	11.5	-5.1	-1.5	5.9	/	/	/
CC1=C(C(=O)OCc2ccc3c(c2)OCO3)C(c2ccccc2)NC(=O)N1 (centres undefined)	-11.0	15.5	-9.2	8.3	36.8	-3.4*	/	/
Cc1ccc(CCNC(=O)CS(=O)Cc2nc(-c3cccc(C)c3)oc2C)cc1 (centres undefined)	-12.5	18.2	61.5*	12.5	9.2	/	/	/
CN(CCNC(=O)c1cn(C)c2ccc(S(=O)(=O)N(C)C)cc2c1=O)CCc1ccccc1	0.9	8.2	75.0*	5.4	4.0	/	-5.5	-49.3
Cc1cccc(NC(=O)NCCN2C(=O)C3C4C=CC(C4)C3C2=O)c1 (centres undefined)	2.1	7.1	73.3*	-0.1	4.3	/	-6.4	-53.4
Cc1cc(C)c(S(=O)(=O)c2ccccc2)c(Cl)n1	8.9	/	63.9*	/	/	0.15	/	/
N#Cc1c(NC(=O)CSc2ncn[nH]2)sc2c1CCCCC2	/	9.3	/	-3.5	54.0*	0.06	/	/
COc1ccc(CCNC(=O)c2ccc(C)c([N+](=O)[O-])c2)cc1	/	/	/	-4.9	/	/	/	/
O=c1c2ccccc2c(-c2ccccc2)nn1-c1cc([N+](=O)[O-])ccc1N1CCOCC1	/	/	/	-9.2	/	/	/	/
CCOC(=O)NC(NCc1ccco1)(C(F)(F)F)C(F)(F)F	/	/	/	1.8	/	/	/	/
CCN1C(=O)C(O)(CC(=O)c2ccc3c(c2)OCCO3)c2ccccc21 (centres undefined)	16.6	5.6	71.7*	-0.4	-5.3	/	-10.7	-55.2
O=C(Nc1nc2c(ccc3ccccc32)s1)c1ccco1	-4.4	18.8	-4.4	0.7	-9.4	-3.32*	/	/
C/C(O)=C\c1nc2ccccc2oc1=O	8.6	/	124.3*	/	/	0.2	-6.1	-52.2
COCCn1c(SCC(N)=O)nnc1-c1c[nH]c2ccccc12	-30.8	-6.2	71.1*	2.5	3.2	/	6.1	-46.1
Cc1ccc(C(=O)N/C(=C/c2cccc([N+](=O)[O-])c2)C(=O)Nc2c(C)n(C)n(-c3ccccc3)c2=O)cc1	/	/	/	2.8	/	/	/	/
CCOc1ccc(NC(=S)NC(NC(=O)c2ccccc2Br)C(Cl)(Cl)Cl)cc1 (centres undefined)	/	/	/	1.7	/	/	/	/
COc1cccc(NC(=O)CN2C(=O)COc3ccc(Cl)cc32)c1	15.4	5.9	76.3*	6.6	4.9	/	-0.2	-47.9
COc1ccc(C(=O)N2CCN(C3CC4CCC3C4)CC2)cc1 (centres undefined)	/	/	/	-3.2	/	/	/	/
CC(C)(C)c1ccccc1OCC(=O)Nc1cccc(Cl)c1	/	/	/	6.5	/	/	/	/
COc1ccc(C2OC(=O)CC2C(=O)N2CCN(c3cc(Cl)ccc3C)CC2)cc1OC (centres undefined)	-18.9	7.7	75.8*	5.5	3.5	/	-4.9	-52.4
O=C(Nc1ccc(N2CCOCC2)cc1)c1ccc(F)cc1	/	/	/	4.8	/	/	/	/
COc1cccc(-c2nc(CS(=O)CC(=O)NCc3ccccc3)c(C)o2)c1 (centres undefined)	-5.3	17.0	71.5*	1.9	6.8	/	-1.1	-46.7
